Bioassay records as filed in PubChem.
Hits are enriched below; roughly 1.8% of the tested compounds scored in any of these assays.
LEDGF integ inh – blocks HIV-1 LEDGF/p75-dependent DNA integration; TR-FRET IN-LEDGF/p75 DNA integration, Eu/Cy5; hit rate 0.64% among 370,000; inhibition, % at 3.7 µM;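 active = inhibition above the screen-wide mean plus 3 SD, cut at about 13% in these data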;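 also: signal is the Cy5 over europium emission ratio at 671 and 618 nm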
Casp6 inh – caspase-6 (human) enzyme inhibition. AID 686996. purified caspase-6, Z-VEID-R110 cleavage fluorescence. inhibition, % at 12.5 µM. hit rate 0.53% among 350,000;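 active = mean inhibition across replicates at least about 35%, with every replicate also reaching that limit, limit read from the data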
Target sequence (P55212 24-179 limits assumed): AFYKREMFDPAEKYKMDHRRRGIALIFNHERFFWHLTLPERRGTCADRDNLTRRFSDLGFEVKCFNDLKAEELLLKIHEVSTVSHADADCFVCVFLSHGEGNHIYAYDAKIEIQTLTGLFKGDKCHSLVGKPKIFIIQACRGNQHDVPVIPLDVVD
Target sequence (P55212 194-293 limits assumed): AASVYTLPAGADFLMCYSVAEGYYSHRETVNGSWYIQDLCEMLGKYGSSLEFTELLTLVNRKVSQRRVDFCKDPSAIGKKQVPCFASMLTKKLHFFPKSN
MBD2 inh – inhibitors of human MBD2 binding to methylated oligonucleotide; Q9UBB5; TR-FRET; inhibition, % at 4.4 µM; hit rate 0.31% among 370,000; in the data active = inhibition above about 13%
NSD2 HMT inh – NSD2 (human) methyltransferase inhibition; NSD2 peptide methylation, AlphaScreen, 120 min; inhibition, % at 12.5 µM; hit rate 0.54% among 310,000; AID 743445; in the data active = inhibition above about 50%
UHRF1 binding – UHRF1 methyl-DNA binding inhibition; Q96T88; UHRF1 binding to methylated oligo, TR-FRET; inhibition, % at 4.4 µM; hit rate 0.75% among 370,000; in the data active = inhibition above about 21%;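 also: UHRF1 SRA domain binding a hemimethylated CpG hairpin DNA probe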
TDP2 absorb – TDP2 (human) inhibition, absorbance primary screen; O95551; recombinant TDP2, T5PNP hydrolysis, p-nitrophenol absorbance 415 nm; inhibition, % at 12.8 µM; hit rate 0.34% among 370,000;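 active = inhibition above the mean of all tested compounds plus 3 SD, set per campaign, cut at about 25% in these data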
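Test system: human TDP2 enzyme; Input: 120 nM TDP2 per well; Buffer or medium: Mg2+-containing Tris-HCl buffer, pH 7.5; Reagent: 5 mM T5PNP; Dosing: 12.8 µM single point, 1% DMSO; Incubation: reaction 2 h, 37 °C; Detection: p-Nitrophenol epi absorbance; Read-out: % inhibition relative to enzyme-containing and enzyme-free wells; Replicates: single well per compound.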
Of the large screens only hits and unclear results are named; the others gave an inactive call.

COC(=O)/C=c1/s/c(=C(/C#N)C(=O)N2CCOCC2)n(-c2ccccc2)c1=O	UHRF1 binding 80 (no result: Casp6 inh)
Cc1cc(NC(=O)CSc2nc3cc(Cl)ccc3o2)no1	none
NC(=O)c1sc2nc(-c3ccccc3)ccc2c1N	none
O=C(O)c1cc(Nc2cc(Cl)c3nonc3c2[N+](=O)[O-])ccc1O	Casp6 inh 49
Cc1cc(Oc2ccc(C#N)cc2)nc(N2CCOCC2)n1	UHRF1 binding 21 (no result: Casp6 inh)
O=C(CSc1n[nH]c(=O)n1-c1ccc2c(c1)OCCO2)Nc1ccccc1	UHRF1 binding 27.4
O=C(Nc1ccnn1C1CCN(C(=O)c2ccccc2C(F)(F)F)CC1)C1CC1	LEDGF integ inh 14
COc1ccccc1-c1nnc2n1N=C(c1ccc(O)c(O)c1)CS2	NSD2 HMT inh 56 (no result: LEDGF integ inh, Casp6 inh, MBD2 inh, UHRF1 binding, TDP2 absorb)
CC(=O)c1cccc(OCc2cc(C(=O)NC3CCN(Cc4ccccc4)CC3)no2)c1	UHRF1 binding 21
O=C(CSc1ccc(-c2cccnc2)nn1)N1CCCCCC1	none
CCOC(=O)c1nn(-c2ccc(OC)cc2)c(=O)c2c(N)scc12	Casp6 inh 44.5
S=C(Nc1ccccc1Cl)N1CCCC(c2ccccc2)=N1	none
CCCCN(C(=O)c1cccc(N2C(=O)c3ccccc3C2=O)c1)c1c(N)n(CC(C)C)c(=O)[nH]c1=O	none
COc1ccccc1NC(=O)N1C[C@H]2[C@@H](c3ccccc31)[C@@H](CO)N2C(=O)C1CC1	none (no result: LEDGF integ inh, MBD2 inh, NSD2 HMT inh, UHRF1 binding, TDP2 absorb)
O=C(C[C@H]1C[C@H]2c3cc(NC(=O)NC4CCCCC4)ccc3O[C@H]2[C@@H](CO)O1)NC1CCCCC1	none (no result: LEDGF integ inh, MBD2 inh, NSD2 HMT inh, UHRF1 binding, TDP2 absorb)
CCCNC(=O)c1cc2c(c(-c3cccc(-c4cc5ccccc5o4)c3)n1)[C@@H](CCO)N(C(=O)NC(C)C)C2	UHRF1 binding 27.7 (no result: NSD2 HMT inh)
COc1ccc2nc(N3CCCCC3)c(/C=C3\SC(=S)NC3=O)cc2c1	none (no result: NSD2 HMT inh)
N#Cc1c(SCC(=O)Nc2nc3ccccc3s2)sc2c(O)cc(=O)[nH]c12	Casp6 inh 60.1
CO[C@H]1CN(C)C(=O)c2ccc(NS(=O)(=O)c3c(C)noc3C)cc2OC[C@@H](C)NC[C@@H]1C	none (no result: LEDGF integ inh, MBD2 inh, NSD2 HMT inh, UHRF1 binding, TDP2 absorb)
O=C(Nc1cccc(S(=O)(=O)N2CCOCC2)c1)c1ccc2ccccc2n1	UHRF1 binding 22.0
CC(C)CCN(CCC(C)C)C(CO)(CO)CO	UHRF1 binding 21.5
CC(C)c1ccc(C(=O)N2CCCC(c3cc(C(=O)Nc4ccccc4Cl)no3)C2)cc1 (centres undefined)	Casp6 inh 57.4
CCCNC(=O)Nc1ccc2c(c1)C(=O)N(C)C[C@@H](OC)[C@H](C)CN(S(C)(=O)=O)[C@H](C)CO2	none (no result: LEDGF integ inh, MBD2 inh, NSD2 HMT inh, UHRF1 binding, TDP2 absorb)
CC(=O)N(C)C[C@@H]1Oc2ncc(-c3cncnc3)cc2C(=O)N([C@@H](C)CO)C[C@H]1C	none (no result: LEDGF integ inh, MBD2 inh, NSD2 HMT inh, UHRF1 binding, TDP2 absorb)
C[C@@H]1CN([C@@H](C)CO)C(=O)c2cc(-c3ccncc3)cnc2O[C@H]1CN(C)C(=O)NC1CCCC1	none (no result: LEDGF integ inh, MBD2 inh, NSD2 HMT inh, UHRF1 binding, TDP2 absorb)
CC(OC(=O)Cn1[nH]c(=O)c2ccccc2c1=O)C(=O)Nc1ccc(F)cc1Cl (centres undefined)	UHRF1 binding 49.8
Nc1cc([N+](=O)[O-])ccc1N1C(=O)CCCC1=O	Casp6 inh 40
COC(=O)C[C@@H]1C[C@@H]2c3cc(NC(=O)c4cccnc4)ccc3O[C@@H]2[C@H](CO)O1	none (no result: LEDGF integ inh, MBD2 inh, NSD2 HMT inh, UHRF1 binding, TDP2 absorb)
CCNC(=O)NC(=O)C(C)OC(=O)C(C)(C)Oc1ccc(Cl)cc1 (centres undefined)	UHRF1 binding 26
Cc1ccccc1N=Nc1ccc(O)c2ncccc12	none
CC(C)CNc1ccc2c(c1)OC[C@H](CC(C)C)NS2(=O)=O	none (no result: NSD2 HMT inh)
N#CC1=C(N)Oc2cc(O)c(Cl)cc2C1c1ccccc1F (centres undefined)	Casp6 inh 44
CN(C)c1ccc(C(=O)OCC(=O)NC2CCCCC2)cc1	none (no result: Casp6 inh)
C[C@H]1CN([C@@H](C)CO)C(=O)c2cc(C#CCN(C)C)cnc2O[C@@H]1CN(C)S(=O)(=O)c1ccccc1	none (no result: LEDGF integ inh, MBD2 inh, NSD2 HMT inh, UHRF1 binding, TDP2 absorb)
CC(C)CC#Cc1ccc2c(c1)O[C@@H](CN(C)Cc1cccc(F)c1)[C@H](C)CN([C@@H](C)CO)S2(=O)=O	none (no result: LEDGF integ inh, MBD2 inh, NSD2 HMT inh, UHRF1 binding, TDP2 absorb)
O=C(NCC1CCCCC1)[C@@H]1[C@@H](CO)[C@@H]2Cn3c(ccc(-c4cccnc4)c3=O)[C@H]1N2	none (no result: LEDGF integ inh, MBD2 inh, NSD2 HMT inh, UHRF1 binding, TDP2 absorb)
O=S1(=O)CC(N2CCN(Cc3ccccc3F)CC2)CN1Cc1cn(Cc2ccc(C(F)(F)F)cc2)nn1 (centres undefined)	UHRF1 binding 21 (no result: NSD2 HMT inh)
